{"source": "paper PMC9283749", "about": "(Clinical and Translational Science, 2022)", "key": {"[1]": {"system": "patients with advanced solid tumors", "test": "Phase I first-in-human study, safety and antitumor activity", "format": "in vivo", "summary_of_the_method": "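Patients with advanced solid tumours. Without run-in, patients got 5, 7.5, 10, 15, 20, 22.5 or 30 mg continuous q.d.; 30 or 45 mg intermittent q.d. (4 days on/3 off); or 5 mg continuous b.i.d. Adverse events were graded by CTCAE v4.03.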"}, "Population PK modeling": {"test": "Population PK modeling", "format": "in vivo, human", "details": "patients, 5-45 mg oral", "summary_of_the_method": "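Pooled 1098 plasma concentrations from 66 patients across 10 oral regimens, measured by LC-MS/MS (LLOQ 1.0 ng/ml). Serial sampling to 24 h on C1D1 and C1D15, plus predose troughs. Two-compartment model with first-order absorption, lag time and linear clearance, fitted in log domain by FOCE in NONMEM. Log-normal interindividual variability on Ka, CL, Vc, CLd, Vp and Tlag; baseline covariates screened.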"}, "[2]": {"system": "skin AXIN2 mRNA expression", "test": "Exposure-response analysis for biomarker", "format": "in vivo", "details": "Homo sapiens, read-out: WNT974 concentration resulting in 50% Emax (EC50), skin AXIN2 reduction, estimated mean (90% prediction interval)"}, "[3]": {"test": "Simulated steady-state PK from the PopPK model", "format": "in vivo, human", "summary_of_the_method": "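Steady-state C1D15 plasma profiles simulated from the final population PK model in 200–500 hypothetical patients per continuous once-daily dosing scenario. Cmin, Cmax and AUC24h derived from the simulated profiles.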"}, "[4]": {"details": "cited from earlier work"}, "CYP3A4": {"system": "CYP3A4", "details": "cited from earlier work"}, "CYP3A": {"system": "CYP3A", "details": "in vitro; cited from earlier work"}, "[5]": {"system": "xenograft and Wnt ligand-driven mouse tumor models", "details": "cited from earlier work"}, "[6]": {"details": "cited from earlier work", "remark": "listed apart in the source"}, "[7]": {"system": "patients with advanced solid tumors", "details": "cited from earlier work"}, "Porcupine": {"system": "Porcupine", "details": "read-out: in vitro cellular IC50 for Porcupine; cited from earlier work"}}, "note": "Entries after “also recorded” stand apart in the source; their conditions may differ.", "data": [{"smiles": "Cc1cc(-c2ncc(CC(=O)Nc3ccc(-c4cnccn4)cn3)cc2C)ccn1", "note": "[WNT974]", "values": [{"measurement": "maximum tolerated dose (MTD)", "setting": "[1]; dose-escalation part, 5-45 mg", "result": "not established"}, {"measurement": "antitumor activity in patients", "setting": "[1]; dose-escalation study", "result": "limited antitumor activity"}, {"measurement": "Absorption lag time (Tlag), population estimate (%RSE)", "setting": "Population PK modeling", "result": "0.412 (3.2) h"}, {"measurement": "Apparent central clearance (CL/F), population estimate (%RSE)", "setting": "Population PK modeling", "result": "20.7 (3.9) L/h"}, {"measurement": "Central volume of distribution (Vc), population estimate (%RSE)", "setting": "Population PK modeling", "result": "138 (2.0) L"}, {"measurement": "Distribution clearance (CLd), population estimate (%RSE)", "setting": "Population PK modeling", "result": "7.11 (9.4) L/h"}, {"measurement": "Peripheral volume of distribution (Vp), population estimate (%RSE)", "setting": "Population PK modeling", "result": "260 (9.4) L"}, {"measurement": "Absorption rate constant (Ka), population estimate (%RSE)", "setting": "Population PK modeling; 66 patients", "result": "1.60 (17.0) 1/h"}, {"measurement": "EC50", "setting": "[2]", "result": 0.45, "unit": "ng/mL"}, {"measurement": "Predicted steady-state AUC24h, mean (90% confidence interval)", "setting": "[3]; 5 mg q.d.", "result": "233 (133–445) ng h/ml"}, {"measurement": "Predicted steady-state Cmax, mean (90% confidence interval)", "setting": "[3]; 5 mg q.d.", "result": "28.1 (13.7–59.1) ng/ml"}, {"measurement": "Predicted steady-state Cmin, mean (90% confidence interval)", "setting": "[3]; 5 mg q.d.", "result": "2.83 (0.835–8.02) ng/ml"}, {"measurement": "Predicted steady-state AUC24h, mean (90% confidence interval)", "setting": "[3]; 10 mg q.d.", "result": "468 (254–880) ng h/ml"}, {"measurement": "Predicted steady-state Cmax, mean (90% confidence interval)", "setting": "[3]; 10 mg q.d.", "result": "55.7 (26.1–109) ng/ml"}, {"measurement": "Predicted steady-state Cmin, mean (90% confidence interval)", "setting": "[3]; 10 mg q.d.", "result": "5.78 (1.66–16.3) ng/ml"}, {"measurement": "Predicted steady-state AUC24h, mean (90% confidence interval)", "setting": "[3]; 15 mg q.d.", "result": "699 (394–1294) ng h/ml"}, {"measurement": "Predicted steady-state Cmax, mean (90% confidence interval)", "setting": "[3]; 15 mg q.d.", "result": "80.6 (41.7–166) ng/ml"}, {"measurement": "Predicted steady-state Cmin, mean (90% confidence interval)", "setting": "[3]; 15 mg q.d.", "result": "8.21 (2.60–24.3) ng/ml"}, {"measurement": "elimination half-life (t1/2)", "setting": "[4]; all the animal species (mouse, rat, dog)", "result": "0.6 to 2.2", "unit": "h"}, {"measurement": "oral bioavailability", "setting": "[4]; mouse, rat, and dog", "result": "60–100%"}, {"measurement": "metabolism", "setting": "CYP3A4", "result": "extensively metabolized, primarily by CYP3A4"}, {"measurement": "CYP3A inhibition", "setting": "CYP3A", "result": "moderate reversible inhibitor"}, {"measurement": "antitumor activity", "setting": "[5]; preclinical tumor models", "result": "exhibited antitumor activity; also recorded: potent antitumor activity"}, {"measurement": "AXIN2 mRNA expression in tumors", "setting": "[5]; xenograft and Wnt ligand-driven mouse tumor models", "result": "reduction of AXIN2 mRNA expression in tumors"}, {"measurement": "mean unbound Cmin", "setting": "[6]; C1D15, continuous q.d. dose of 5-30 mg", "result": "1.1 to 7.6", "unit": "nM"}, {"measurement": "dose proportionality of exposure", "setting": "[6]; dose range 5-45 mg", "result": "dose proportional"}, {"measurement": "mean t1/2", "setting": "[6]; patients, oral administration", "result": "5 to 8", "unit": "h"}, {"measurement": "median Tmax", "setting": "[6]; patients, oral administration", "result": "1 to 3", "unit": "h"}, {"measurement": "patients with dysgeusia (most common adverse event)", "setting": "[7]; FIH study", "result": "~ 50 % of patients"}, {"measurement": "best response: patients with stable disease", "setting": "[7]; dose-expansion part of the single-agent study", "result": "16 % of patients"}, {"measurement": "IC50", "setting": "Porcupine", "result": 0.4, "unit": "nM"}]}]}
